Bioassay records: PubChem, Johns Hopkins Ion Channel Center
MrgX1 ag: agonists of human MrgX1 receptor, primary screen, HEK293 cells, Fluo-4 calcium flux | Mas-related G-protein coupled receptor member X1 (Homo sapiens), Q96LB2 | B-score at 10 µM | hit rate 0.44% among 310,000 | Fluo-4 calcium fluorescence, agonist mode; hits give high values;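 active = calcium response B-score plate-corrected fluorescence ratio at least 3 library SD, with starting fluorescence B-score inside 5 SD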
Target sequence (Q96LB2 whole entry, looked up): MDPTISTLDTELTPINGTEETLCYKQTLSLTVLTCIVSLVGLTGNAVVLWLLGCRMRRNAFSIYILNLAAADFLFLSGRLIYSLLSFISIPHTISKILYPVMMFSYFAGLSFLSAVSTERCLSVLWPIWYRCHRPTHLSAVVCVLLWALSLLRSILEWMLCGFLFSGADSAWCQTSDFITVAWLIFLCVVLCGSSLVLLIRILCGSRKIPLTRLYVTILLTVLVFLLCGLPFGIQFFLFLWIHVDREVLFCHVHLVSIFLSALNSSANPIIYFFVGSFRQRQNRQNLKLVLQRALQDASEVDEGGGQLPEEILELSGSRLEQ
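Material: HEK293 cells stably expressing human MrgX1 receptor | Quantity: 15,000 cells per well | Times: Cells plated overnight, dye loaded 0.5 h 37 °C, 0.5 h room temperature | Measured by: Kinetic Fluo-4 NW fluorescence of intracellular calcium | Control set: Positive and negative controls per plate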
RGS4 block: RGS4 inhibitors, primary screen, cell-based, HEK293 M3R inducible RGS4, calcium flux. hit rate 0.45% among 310,000. AID 463165, 2010. Regulator of G-protein signaling 4 (Homo sapiens), P49798. Fluo-4 calcium flux; hits give high values; triggered by carbachol at its EC20. B-score at 10 µM;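 active = B-score, a plate-corrected calcium signal, over three deviations above library mean, with baseline fluorescence within five deviations of library mean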;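 note: RGS4 expression induced by doxycycline in cells with stable M3 receptor; B-score is computed from the integrated fluorescence ratio over baseline after carbachol; higher B-score means a larger calcium signal and so more RGS4 inhibition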
Target sequence (P49798 whole entry, looked up): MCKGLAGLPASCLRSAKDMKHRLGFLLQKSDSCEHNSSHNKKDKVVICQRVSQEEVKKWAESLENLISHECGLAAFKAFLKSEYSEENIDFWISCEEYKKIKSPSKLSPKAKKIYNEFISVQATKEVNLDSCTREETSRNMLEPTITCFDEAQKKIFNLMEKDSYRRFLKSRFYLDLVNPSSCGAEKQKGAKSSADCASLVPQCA
MrgX1 PAM: positive allosteric modulators of MrgX1, primary screen, HEK293 cells, Fluo-4 calcium flux. FDSS; hits give high values. Mas-related G-protein coupled receptor member X1 (Homo sapiens), Q96LB2. B-score at 10 µM. hit rate 0.63% among 310,000;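 active = plate-corrected calcium response at least 3 library SD above typical, normal starting fluorescence, not activating the receptor alone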;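 note: compound read alongside a low EC10 to EC30 dose of BAM8-22 agonist; peak minus trough fluorescence over baseline measured at the second addition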
MrgX1 antag: antagonists of human MrgX1 receptor, primary screen, HEK293 cells, Fluo-4 calcium flux | hit rate 1.3% among 310,000 | BAM8-22 antagonism; hits give low values | B-score at 10 µM;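 active = calcium-response B-score plate-corrected more than 3 library SD below zero, starting fluorescence within 5 deviations, no agonist response on first addition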;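 note: peak minus trough fluorescence over baseline after final BAM8-22 challenge near maximal dose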
RGS4 act: RGS4 potentiators or activators, primary screen, cell-based, HEK293 M3R inducible RGS4, calcium flux; hit rate 0.92% among 310,000; B-score at 10 µM; carbachol calcium flux Fluo4; hits give low values;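 active = B-score of the integrated calcium signal more than 4 SD below the library mean, with starting fluorescence not abnormally high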;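 note: negative B-score means reduced calcium response which marks RGS4 activation or potentiation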
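Material: M3R-expressing HEK293 line, RGS4 induced by doxycycline | Schedule: Overnight RGS4 induction, 30 min dye load 37 °C, 20 min compound RT | Measured by: Fluo4 fluorescence kinetic imaging of calcium | Read-out: Integrated calcium ratio converted to B score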
MrgX1 antag conf: MrgX1 receptor antagonists, duplicate retest, confirmation, HEK293 cells, Fluo-4 calcium flux. AID 602420, 2012. BAM8-22 calcium flux; hits give low values. remaining BAM8-22 calcium response % of control (hits give low values), % at 10 µM. hit rate 19% among 2,300. shares compounds with MrgX1 antag;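 active = remaining agonist calcium response no higher than 100% minus 3 SD of agonist-only control wells, with starting fluorescence near control levels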;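 note: agonist BAM8-22 given at a near maximal EC90 to ECmax level; peak minus minimum fluorescence divided by baseline after agonist addition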
HEK293 Ca flux: nonspecific calcium signal in parental HEK293, confirmation, counter-screen for MrgX1 antagonist project, parental HEK293 cells, Fluo-4 calcium flux. shares compounds with MrgX1 antag. Fluo-4 calcium fluorescence, FDSS. fluorescence ratio F(max-min)/F0 at 10 µM. hit rate 2% among 4,000;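 active = duplicate-averaged calcium fluorescence ratio at least three times the standard deviation of buffer wells, a nonspecific response in parental cells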
HEK293 Ca counter: calcium response in parental HEK293 cells, primary screen, counter-screen for MrgX1 allosteric activator project, cell-based, Fluo-4 calcium flux, duplicate | shares compounds with MrgX1 antag | AID 624114, 2012 | hit rate 0.4% among 4,000 | fluorescence ratio F(max-min)/F0 at 10 µM | Fluo-4 fluorescence ratio; hits give high values;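 active = calcium fluorescence ratio, averaged over duplicates, at least 3 SD of the buffer-well ratio, meaning a nonspecific response in receptor-free cells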;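 note: untransfected parental HEK293 lacking MrgX1 used as counterscreen for MrgX1 allosteric activators; fluorescence change taken during the second addition on a kinetic imager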
HEK293 Ca cntr2: calcium response in parental HEK293 cells, primary screen, counter-screen for MrgX1 agonist project, cell-based, Fluo-4 calcium flux, duplicate, agonist mode. Fluo-4 calcium fluorescence (FDSS); hits give high values. hit rate 8.7% among 4,000. fluorescence ratio F(max-min)/F0 at 10 µM. shares compounds with MrgX1 antag;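 active = calcium fluorescence ratio at least three times the spread of buffer wells, meaning a non-specific response in parental cells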
An asterisk follows results filed as active; i = inactive; x = not tested or not shown. The list is not random: actives were taken first. Their share in the collection is about 3.5%.

SMILES	MrgX1 ag	RGS4 block	MrgX1 PAM	MrgX1 antag	RGS4 act	MrgX1 antag conf	HEK293 Ca flux	HEK293 Ca counter	HEK293 Ca cntr2
CCN(CC)CCNc1nc2c(c(=O)n(C)c(=O)n2C)n1C/C=C(/C)Cl	i	i	i	-4.6*	i	i	i	i	i
CCC(=O)N1CCc2cc(Br)cc(S(=O)(=O)CC(=O)OC)c21	i	i	i	-5.9*	i	i	i	i	i
COc1ccc(-c2nc3ccccc3c(=O)n2CCOc2ccccc2C)cc1	i	i	i	-7*	i	i	i	i	i
COc1ccc(S(=O)(=O)Nc2nc3ccccc3nc2Nc2ccc3c(c2)OCO3)cc1	i	i	i	-5.1*	i	i	i	i	i
O=C(NCC1CC1(Cl)Cl)Nc1ccc(Cl)c(Cl)c1 (centres undefined)	i	i	i	-5.5*	i	i	i	i	i
N/C(=N\OC(=O)c1ccc(=O)n(Cc2ccc(Cl)cc2)c1)c1ccccn1	i	i	i	i	i	x	x	x	x
O=C(NCCc1c[nH]c2ccccc12)C1CCC(=O)N(CCc2cccc(F)c2)C1 (centres undefined)	i	i	i	i	i	x	x	x	x
Cc1cccc(C(=O)Nc2nnc(SCC(=O)Nc3ccc4c(c3)oc3ccccc34)s2)c1	i	i	i	-11*	i	i	i	i	i
CN(C)CCCN(C(=O)c1ccc(S(=O)(=O)N2CCc3ccccc3C2)cc1)c1nc2ccc(F)cc2s1	i	i	i	i	i	x	x	x	x
Cn1c(N)c(C(=O)Nc2cccc(Cl)c2)c(=O)n(C)c1=O	i	i	i	i	i	x	x	x	x
Cc1ccc(N2C(=O)CC(C)CC2=O)cc1	i	i	i	i	i	x	x	x	x
Brc1c(C[n+]2ccccc2)nc2ccccn12	i	i	i	i	i	x	x	x	x
O=C(NCCc1ccccc1)Nc1cccc(Cl)c1	i	i	i	-7*	i	i	i	i	i
Cc1cc(C(=O)NCc2ccc(F)cc2)n(-c2ccccc2)n1	i	i	i	i	i	x	x	x	x
Cc1ccc(S(=O)(=O)NCCC(=O)N2CCCCCCC2)cc1C	i	i	i	-4.7*	i	i	i	i	i
O=C(CSc1nnc(C2COc3ccccc3O2)o1)N1CCCc2ccccc21 (centres undefined)	i	i	i	-4.5*	i	i	i	i	i
CC1CN(c2cc(-c3ccccc3)c3ccccc3n2)CC(C)O1 (centres undefined)	i	i	i	i	i	x	x	x	x
CC(C(=O)NC(N)=O)N1C(=O)NC(c2ccccc2)(c2ccccc2)C1=O (centres undefined)	i	i	i	i	i	x	x	x	x
N#C/C(=C\c1c(N2CCN(Cc3ccccc3)CC2)nc2ccccn2c1=O)S(=O)(=O)c1ccccc1	i	i	i	i	i	x	x	x	x
CN(CC(=O)Nc1ccc(F)c(F)c1F)C(=O)c1ccc2c(c1)S(=O)(=O)N=C1CCCCCN12	i	i	i	i	i	x	x	x	x
O=C1C(=O)N(CCN2CCOCC2)C(c2cccnc2)/C1=C(/O)c1ccc(Cl)cc1 (centres undefined)	i	i	i	i	i	x	x	x	x
COc1ccc(CN=CC2=C(O)CNC2=O)cc1	i	i	i	i	i	x	x	x	x
COc1ccccc1Nc1ncccc1C(=O)O	i	i	i	-8.5*	i	77%*	i	i	i
O=C(NCCOc1ccc(F)cc1)C1CCC(=O)N(CCc2ccccn2)C1 (centres undefined)	i	i	i	i	i	x	x	x	x
COc1ccc(Cn2c(=O)n(Cc3ccco3)c(=N)c3c4c(sc32)COC(C)(C)C4)cc1	i	x	i	i	x	x	x	x	x
SMILES	MrgX1 ag	RGS4 block	MrgX1 PAM	MrgX1 antag	RGS4 act	MrgX1 antag conf	HEK293 Ca flux	HEK293 Ca counter	HEK293 Ca cntr2
Oc1ccc(Br)cc1C=Nc1ccc2c3c(cccc13)CC2	i	i	i	i	i	x	x	x	x
COc1ccc(N2C(=O)CCC(C(=O)N3CCOCC3)C2c2ccc(F)cc2)cc1 (centres undefined)	i	i	i	-4.8*	i	i	i	i	i
CCc1ccc(NC(=O)Cc2ccc(NC3=NC4CS(=O)(=O)CC4S3)cc2)cc1 (centres undefined)	i	i	i	-6.1*	i	i	i	i	i
Cc1ccccc1CN1CCN(S(=O)(=O)c2cccc3nsnc23)CC1	i	i	i	-11*	i	i	i	i	i
O=C(c1nc2nc(-c3ccc(Cl)cc3)cc(C(F)(F)F)n2n1)N1CCOCC1	i	i	i	i	i	x	x	x	x
Cc1ccc(C(=O)c2c[nH]c3c(F)cc(F)cc3c2=O)cc1	i	i	i	-6.8*	i	i	i	i	i
CCOc1ccc(NC(=O)CN2CCc3cc4c(cc3C2)OCCCO4)cc1OCC	i	i	i	i	i	x	x	x	x
CCc1cccc(C)c1NC(=O)C1=C(C(=O)O)CCCC1	i	i	i	-7.8*	i	i	i	i	i
Cc1cccc(NC(=O)CC2CCC2)c1	i	i	i	-5.8*	i	i	i	i	i
CN1CCC(NCCC(c2ccc(F)cc2)c2ccc(Cl)cc2)CC1 (centres undefined)	i	i	i	-4.6*	i	i	i	i	i
COc1cccc(NC(=O)c2nc(S(C)(=O)=O)ncc2Cl)c1	i	i	i	-5.5*	i	i	i	i	i
COC(=O)C1CC(=O)c2sccc2C1 (centres undefined)	i	i	i	i	i	x	x	x	x
